In data set [1] the target is T1, Melatonin receptor type 1A (Homo sapiens, UniProt P48039). Briefly: Agonist activity at human MT1 receptor transfected in HEK293T cells co-transfected with tet-inducible luciferase reporter plasmid, pCDNA3.1(+)-CMV-betaArrestin2-tev plasmid and TANGO plasmid assessed as tango arrestin recruitment incubated for 24 hrs by TANGO-GPCR assay based luminescence plate reader analysis. It counts as functional, cell-based. Background: Reporter assays use an easily measured gene product as a stand-in for the process of interest.
T1 sequence (P48039 whole entry): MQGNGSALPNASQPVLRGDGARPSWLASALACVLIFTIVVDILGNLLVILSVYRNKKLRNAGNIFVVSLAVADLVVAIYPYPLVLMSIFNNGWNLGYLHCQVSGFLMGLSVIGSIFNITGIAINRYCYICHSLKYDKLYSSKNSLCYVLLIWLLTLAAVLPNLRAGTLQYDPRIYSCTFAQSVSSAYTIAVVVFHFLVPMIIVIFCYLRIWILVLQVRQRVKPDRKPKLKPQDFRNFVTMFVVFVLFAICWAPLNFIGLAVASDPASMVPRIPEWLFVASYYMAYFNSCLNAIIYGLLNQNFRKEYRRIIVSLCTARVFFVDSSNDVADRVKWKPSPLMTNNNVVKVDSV

Data set [2] in a line: Subacute toxicity in Kunming mouse assessed as effect on liver structure at 240 mg/kg, po administered for 14 days. It counts as organism-based. The following applies: in vivo, 336 h, time 14 day. Put shortly: (§1)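 Subacute oral study following OECD 425. Animals randomised into two groups of six. Vehicle control received 0.5% CMC-Na orally for 14 consecutive days; the treated group received 240 mg kg−1 body weight orally for 14 consecutive days.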

Data set [3] concerns the target T2, Melatonin receptor type 1B (Homo sapiens, UniProt P49286).
T2 sequence (P49286 whole entry): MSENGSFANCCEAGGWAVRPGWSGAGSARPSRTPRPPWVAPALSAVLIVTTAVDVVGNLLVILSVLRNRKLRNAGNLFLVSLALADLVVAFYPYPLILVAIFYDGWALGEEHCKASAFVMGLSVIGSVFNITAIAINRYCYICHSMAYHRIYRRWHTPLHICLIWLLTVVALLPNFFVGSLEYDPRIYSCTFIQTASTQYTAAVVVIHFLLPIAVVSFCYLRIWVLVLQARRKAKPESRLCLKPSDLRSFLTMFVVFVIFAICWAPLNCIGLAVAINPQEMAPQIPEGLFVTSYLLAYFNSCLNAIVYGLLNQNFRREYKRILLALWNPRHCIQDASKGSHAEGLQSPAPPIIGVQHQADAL
Briefly: Agonist activity at human MT2 receptor expressed in HEK293 cells by Fluo-8 based calcium assay. It counts as functional, cell-based.

Data set [4] has as its system Mus musculus. Briefly: Antidepressant activity in kunming mouse assessed as increase in 5-HT level in hippocampus at 160 mg/kg, po measured after 14 days by HPLC-ECD analysis. Type of data set: functional, organism-based. The note with it: time 14.0 day. Put shortly:
(§2)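 Male Kunming mice dosed orally with vehicle or 160 mg kg−1 for 14 days, then killed by cervical dislocation. Brain regions dissected on ice, homogenized in 0.2 M perchloric acid with 0.1 mM EDTA and spun at 4 °C for 20 min. Supernatant analysed by HPLC-ECD at +0.50 V, mobile phase pH 3.0. Amounts given in ng g−1 as mean ± SEM, n = 12.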

Data set [5] can be described thus: Subacute toxicity in Kunming mouse assessed as animal death at 240 mg/kg, po administered for 14 days. The note with it: in vivo, 336 h, time 14 day. It counts as organism-based. The method in brief: as §1
The test system of data set [6] is Mus musculus. Briefly: Antidepressant activity in kunming mouse assessed as increase in dopamine level in striatum at 160 mg/kg, po measured after 14 days by HPLC-ECD analysis. It counts as functional, organism-based. The note with it: time 14.0 day. The method in brief: as §2
Data set [7] can be described thus: Subacute toxicity in Kunming mouse assessed as effect on heart structure at 240 mg/kg, po administered for 14 days. It counts as organism-based. The following applies: in vivo, 336 h, time 14 day. The method in brief:
as §1

Data set [8] is described as follows: Subacute toxicity in Kunming mouse assessed as effect on lung structure at 240 mg/kg, po administered for 14 days. It counts as organism-based. The note with it: in vivo, 336 h, time 14 day. Put shortly: as §1
Data set [9] deals with Mus musculus. Briefly: Antidepressant activity in kunming mouse assessed as increase in dopamine level in frontal cortex at 160 mg/kg, po measured after 14 days by HPLC-ECD analysis. Type of data set: functional, organism-based. The following applies: time 14.0 day. Put shortly: as §2
Data set [10] addresses T2, Melatonin receptor type 1B. Briefly: Agonist activity at human MT2 receptor transfected in HEK293T cells co-transfected with tet-inducible luciferase reporter plasmid, pCDNA3.1(+)-CMV-betaArrestin2-tev plasmid and TANGO plasmid assessed as relative luminescence unit incubated for 24 hrs by TANGO-GPCR assay based luminescence plate reader analysis. Type of data set: functional, cell-based.

The test system of data set [11] is Mus musculus. Briefly: Antidepressant activity in kunming mouse assessed as decrease in 5-HIAA level in hippocampus at 160 mg/kg, po measured after 14 days by HPLC-ECD analysis. Type of data set: functional, organism-based. The following applies: time 14.0 day. The method in brief: as §2
The subject of data set [12] is Mus musculus. Briefly: Antidepressant activity in Kunming mouse assessed as decrease in immobility time at 160 mg/kg, po and measured after 14 days by forced swim test relative to control. It counts as functional. Also noted: scale not given: the % may be the effect or the level left. The note with it: time 14 day. Put shortly: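 Male Kunming mice, 15–18 g, given the test compound orally for 14 days. Forced swim then done in a cylinder 25 cm high and 15 cm in diameter, water 10 cm deep at 25 ± 1 °C. Swim lasted 6 min and immobility over the final 4 min was video-scored against the vehicle group.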

The nature of data set [13]: Subacute toxicity in Kunming mouse assessed as effect on spleen structure at 240 mg/kg, po administered for 14 days. It counts as organism-based. The following applies: in vivo, 336 h, time 14 day. The method in brief: as §1
For data set [14], the system named is Mus musculus. Briefly: Antidepressant activity in kunming mouse assessed as decrease in DOPAC level in thalamus at 160 mg/kg, po measured after 14 days by HPLC-ECD analysis. It counts as functional, organism-based. The note with it: time 14.0 day. Put shortly:
as §2

Data set [15] addresses T1, Melatonin receptor type 1A. Briefly: Agonist activity at human MT1 receptor expressed in HEK293 cells by Fluo-8 based calcium assay. It counts as functional, cell-based.
In data set [16] the test system is Mus musculus. Briefly: Antidepressant activity in kunming mouse assessed as increase in 5-HT level in frontal cortex at 160 mg/kg, po measured after 14 days by HPLC-ECD analysis. Type of data set: functional, organism-based. The note with it: time 14.0 day. Put shortly: as §2
For data set [17], the system named is Mus musculus. Briefly: Antidepressant activity in kunming mouse assessed as increase in dopamine level in hippocampus at 160 mg/kg, po measured after 14 days by HPLC-ECD analysis. The note with it: time 14.0 day. Type of data set: functional, organism-based. Put shortly: as §2
Data set [18] relates to Mus musculus. Briefly: Antidepressant activity in kunming mouse assessed as decrease in 5-HIAA level in striatum at 160 mg/kg, po measured after 14 days by HPLC-ECD analysis. It counts as functional, organism-based. The following applies: time 14.0 day. The method in brief:
as §2

Data set [19] relates to Mus musculus. Briefly: Antidepressant activity in kunming mouse assessed as increase in 5-HT level in thalamus at 160 mg/kg, po measured after 14 days by HPLC-ECD analysis. It counts as functional, organism-based. The note with it: time 14.0 day. Put shortly: as §2
Data set [20] concerns Mus musculus. Briefly: Antidepressant activity in Kunming mouse assessed as decrease in immobility time at 10 to 160 mg/kg, po administered two times at 1 hrs and 24 hrs and measured at last 4 mins of 6 mins test by forced swim test. It counts as functional, organism-based. The note with it: dose 10-160 mg/kg, time 1444.0 min. Put shortly:
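Male Kunming mice, 15–18 g, housed six per cage at 22 ± 1 °C on a 12 h light/dark cycle. Oral dosing 24 h and 1 h before the test. Each mouse placed in a cylinder (25 cm high, 15 cm diameter) holding 10 cm of water at 25 ± 1 °C and made to swim 6 min; immobility over the last 4 min scored by video tracking.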

For data set [21], the target named is T1, Melatonin receptor type 1A. Briefly: Agonist activity at human MT1 receptor transfected in HEK293T cells co-transfected with tet-inducible luciferase reporter plasmid, pCDNA3.1(+)-CMV-betaArrestin2-tev plasmid and TANGO plasmid assessed as tango arrestin recruitment by measuring maximum activity incubated for 24 hrs by TANGO-GPCR assay based luminescence plate reader analysis relative to agomelatine. It counts as functional, cell-based. The note with it: filed as agonist. The method in brief:
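Tango arrestin recruitment: 293T cells transiently transfected with a tet-inducible luciferase reporter, CMV-βArrestin2-TEV and TANGO receptor plasmids. On day 2, replated at 20 000 cells per well on poly-L-lysine. Drug added on day 3. On day 4, luciferase reagent added for 20 min and luminescence counted. Curves fitted; data given as mean ± SD.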

In data set [22] the test system is Mus musculus. Briefly: Antidepressant activity in kunming mouse assessed as increase in dopamine level in thalamus at 160 mg/kg, po measured after 14 days by HPLC-ECD analysis. It counts as functional, organism-based. The note with it: time 14.0 day. Put shortly:
as §2

The test system of data set [23] is Mus musculus. Briefly: Antidepressant activity in kunming mouse assessed as decrease in 5-HIAA level in frontal cortex at 160 mg/kg, po measured after 14 days by HPLC-ECD analysis. It counts as functional, organism-based. The following applies: time 14.0 day. The method in brief: as §2
For data set [24], the system named is Mus musculus. Briefly: Antidepressant activity in kunming mouse assessed as decrease in DOPAC level in hypothalamus at 160 mg/kg, po measured after 14 days by HPLC-ECD analysis. The following applies: time 14.0 day. Type of data set: functional, organism-based. Put shortly:
as §2

The structures appear in SMILES notation. Active and inactive are the calls of the source. The calls are words filed in the database; no cut-off is given here.

Consider `COc1cc2c(CN3CCN(C)CC3)coc2cc1C`, for which the 50% effective concentration (EC50) is 21 µM in data set [1], 260 µM in data set [3], 299 µM in data set [10] and 330 µM in [15]. Also, the Activity entry is listed as “Non-Toxic” in data set [2]; “Non-Toxic” in [5]; “Non-Toxic” in data set [7]; “Non-Toxic” in data set [8]; 28% in the data set with Mus musculus [12]; “Non-Toxic” in data set [13]. In addition, the outcome with Mus musculus [4], with Mus musculus [6], in the data set on Mus musculus [9], in the data set on Mus musculus [11], in the data set with Mus musculus [14] and in the data set with Mus musculus [16] was Active. Besides, the result with Mus musculus [17], in the data set on Mus musculus [18], in the data set with Mus musculus [19], with Mus musculus [20], in the data set with Mus musculus [22] and in the data set with Mus musculus [23] was Active. Further, the result in the data set on Mus musculus [24] was Active. Also, in [21], the Emax amounted to 57%.

As a reminder, the EC50 is the midpoint of the concentration-response curve. For orientation: Emax means the maximal effect, on the per cent scale that the assay sets.
